Results as given in PMC7106486 (Science translational medicine, 2019).

Columns and labels:
[1] = test system: clinical S. aureus strains expressing PSMα; test: Protection against clinical S. aureus strains expressing PSMα
[2] = test system: S. aureus USA300 LAC agr type I P3-YFP; test: S. aureus agr activity, P3-YFP reporter, in vitro; type: cell-based; conditions: synthetic peptide, overnight culture
[3] = test system: Klk6 and cytokine (Il6, Il17a, Il17f) mRNA in murine skin; test: Klk6 and cytokine mRNA expression on murine skin; type: in vivo, mouse C57BL/6; conditions: synthetic autoinducing peptide 10 μg with S. aureus 1 × 10^7 CFU, 48 hours
Outline: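 Male C57BL/6 mice, 8 weeks old, shaved and Nair-depilated (2 min), then rested 48 h. S. aureus USA300 LAC (agr type I, from 18 h cultures in 3% TSB at 37°C), 1 × 10^7 CFU in 3% TSB (100 μl), applied with synthetic autoinducing peptide (10 μg, DMSO) on 2-cm2 gauze under Tegaderm to back skin for 48 h. Applied CFU confirmed next day; n = 5.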

[4] = test system: murine back skin treated with S. aureus; test: Transepidermal water loss; type: in vivo, mouse C57BL/6; conditions: synthetic autoinducing peptide 10 μg with S. aureus 1 × 10^7 CFU, 48 hours
Outline: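 Back skin of 8-week male C57BL/6 mice depilated (shave plus Nair 2 min), allowed 48 h barrier recovery. S. aureus USA300 LAC agr type I (1 × 10^7 CFU, 100 μl 3% TSB) plus synthetic autoinducing peptide (10 μg, DMSO) applied on 2-cm2 gauze under Tegaderm for 48 h. Transepidermal water loss measured by Tewameter on treated skin; n = 5.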

## S-Y-N-V-c(C-G-G-Y-F) [S. hominis C5 autoinducing peptide]
[1]
  protection against clinical S. aureus strains (in words): protective against clinical S. aureus strains expressing PSMα
[2]
  inhibition of S. aureus agr activity (in words): potently inhibited S. aureus agr activity in a dose-dependent manner
[2]; listed as SYNVCGGYF
  inhibition of S. aureus agr activity (in words): highly potent inhibitor of S. aureus agr activity
[3]
  Klk6 expression on murine skin (in words): inhibited TEWL, Klk6
[4]
  TEWL on murine skin (in words): inhibited TEWL
